# In ChEMBL document CHEMBL4765252, “Design, synthesis, and biological evaluation of novel 4H-chromen-4-one derivatives as antituberculosis agents against multidrug-resistant tuberculosis” (Eur J Med Chem, 2020):
# Columns and labels:
# [1] = test system: Mycobacterium tuberculosis; experiment: Antitubercular activity against Mycobacterium tuberculosis H37Rv assessed as inhibition of bacterial growth; type: functional
# [2] = test system: Mycobacterium tuberculosis; experiment: In vivo antitubercular activity against Mycobacterium tuberculosis H37Rv infected in BALB/c mouse assessed as reduction in bacterial burden in lungs at 25 mg/kg, po administered for 21 days (reference value: 5.35 +/-0.17 log10CFU); type: functional; settings: time 21 day
# [3] = Toxicity in BALB/c mouse infected with Mycobacterium tuberculosis H37Rv assessed as body weight at 25 mg/kg, po administered for 21 days (reference value: 21.32 +/- 1.03 gms); type: organism-based; settings: in vivo, 504 h, time 21 day
# [4] = test system: Mycobacterium tuberculosis; experiment: Antitubercular activity against Mycobacterium tuberculosis H37Rv assessed as inhibition of bacterial growth measured after 7 days by resazurin assay; type: functional; settings: 168 h, time 7 day
# [5] = Metabolic stability of the compound in mouse liver microsomes; type: ADME, Microsome
# How it was run: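 Compound was incubated with mouse liver microsomes plus NADPH for 30 min. Remaining substrate concentration was normalized to the time-zero concentration and given as % remaining. The stability call was made from incubations run without the NADPH cofactor.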
# [6] = Selectivity index, ratio of IC50 for African green monkey Vero cells to MIC for Mycobacterium tuberculosis H37Rv; type: toxicity; settings: read-out: Selectivity Index
# How it was run: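 SI was calculated as Vero cell cytotoxicity IC50 divided by H37Rv MIC, both in μg/mL.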
# [7] = test system: Vero; experiment: Cytotoxicity against African green monkey Vero cells assessed as reduction in cell viability; type: cell-based; settings: Chlorocebus sabaeus
# [8] = Metabolic stability of the compound in mouse liver microsomes assessed as parent compound remaining […]; type: ADME, Microsome; settings: read-out: Stabilty
# [9] = Metabolic stability of the compound in human liver microsomes; type: ADME, Microsome
# [10] = test system: Mycobacterium tuberculosis; experiment: microbe, parasite or virus in culture; settings: mc2-7000, 144 h
# [11] = test system: Mycobacterium tuberculosis; experiment: Antitubercular activity against Mycobacterium tuberculosis H37Rv assessed as inhibition of bacterial growth incubated for 6 days by MABA assay; type: functional; settings: 144 h, time 6 day
# [12] = Elimination half life in BALB/c mouse at 5 mg/kg, iv administered as single dose; type: ADME, organism-based; settings: in vivo, read-out: beta t1/2 (converted)
# [13] = MRT (0 to infinity) in BALB/c mouse at 100 mg/kg, po administered as single dose; type: ADME, organism-based; settings: in vivo
# [14] = Tmax in BALB/c mouse at 100 mg/kg, po administered as single dose; type: ADME, organism-based; settings: in vivo
# [15] = Volume of distribution in BALB/c mouse at 5 mg/kg, iv administered as single dose; type: ADME, organism-based; settings: in vivo
# [16] = AUC (0 to t) in BALB/c mouse at 5 mg/kg, iv administered as single dose; type: ADME, organism-based; set-up: dose 5 mg/kg; settings: in vivo
# [17] = Clearance in BALB/c mouse at 5 mg/kg, iv administered as single dose; type: ADME, organism-based; settings: in vivo
# [18] = AUC (0 to t) in BALB/c mouse at 100 mg/kg, po administered as single dose; type: ADME, organism-based; set-up: dose 100 mg/kg; settings: in vivo
# [19] = MRT (0 to t) in BALB/c mouse at 100 mg/kg, po administered as single dose; type: ADME, organism-based; settings: in vivo
# [20] = test system: Mycobacterium tuberculosis; experiment: In vivo antitubercular activity against Mycobacterium tuberculosis H37Rv infected in BALB/c mouse assessed as reduction in bacterial burden in lungs at 100 mg/kg, po administered for 21 days (reference value: 5.35 +/-0.17 log10CFU); type: functional; settings: time 21 day
# [21] = AUC (0 to infinity) in BALB/c mouse at 100 mg/kg, po administered as single dose; type: ADME, organism-based; set-up: time infinity, route oral, dose 100 mg/kg; settings: in vivo
# [22] = Toxicity in BALB/c mouse infected with Mycobacterium tuberculosis H37Rv assessed as body weight at 100 mg/kg, po administered for 21 days (reference value: 21.32 +/- 1.03 gms); type: organism-based; settings: in vivo, 504 h, time 21 day
# [23] = AUC (0 to infinity) in BALB/c mouse at 5 mg/kg, iv administered as single dose; type: ADME, organism-based; set-up: time infinity, route intravenous, dose 5 mg/kg; settings: in vivo
# [24] = MRT (0 to infinity) in BALB/c mouse at 5 mg/kg, iv administered as single dose; type: ADME, organism-based; settings: in vivo
# [25] = Elimination half life in BALB/c mouse at 100 mg/kg, po administered as single dose; type: ADME, organism-based; settings: in vivo, read-out: beta t1/2 (converted)
# [26] = Oral bioavailability in BALB/c mouse at 100 mg/kg; type: ADME, organism-based; settings: in vivo
# [27] = MRT (0 to t) in BALB/c mouse at 5 mg/kg, iv administered as single dose; type: ADME, organism-based; settings: in vivo
# [28] = Cmax in BALB/c mouse at 5 mg/kg, iv administered as single dose; type: ADME, organism-based; set-up: route intravenous, dose 5 mg/kg; settings: in vivo
# [29] = Cmax in BALB/c mouse at 100 mg/kg, po administered as single dose; type: ADME, organism-based; set-up: route oral, dose 100 mg/kg; settings: in vivo
smiles,measurement,setting,value
O=c1c(-c2ccc(O)cc2)coc2ccc(O)c(CN3CCCCC3)c12,MIC,[1],> 32 µg/mL
COc1ccc(-c2cc(=O)c3cc(O)ccc3o2)cc1,MIC,[1],> 32 µg/mL
O=c1cc(-c2ccc(O)cc2)oc2ccc(O)c(CN3CCCCCC3)c12,MIC,[1],7.2 µg/mL
CNC(=O)c1c(-c2ccccc2)oc2ccc(O)c(CN3CCC3)c2c1=O,MIC,[1],> 32 µg/mL
O=c1cc(-c2ccccc2)oc2ccc(O)c(CN3CC4(CSC4)C3)c12,MIC,[1],31.1 µg/mL
O=c1cc(-c2ccc(O)cc2)oc2ccc(O)c(CN3CC4(CSC4)C3)c12,MIC,[1],15.3 µg/mL
COc1ccc(-c2cc(=O)c3c(CN4CCCCC4)c(O)ccc3o2)cc1,MIC,[1],7.3 µg/mL
NNC(=O)c1ccncc1 [ISONIAZID],MIC,[1],0.039 µg/mL
same,Activity,[2],1.76 log10CFU
same,Activity,[3],20.9 g
O=c1cc(-c2ccc(O)cc2)oc2ccc(O)c(CN3CCOCC3)c12,MIC,[1],> 32 µg/mL
C=CCCCCCCC[C@H]1C(=O)O[C@@H]1CCCCCNC(=O)c1ccc(N(C)C)cc1,MIC,[4],1.6 µM
O=c1cc(-c2ccc(O)cc2)oc2ccc(O)c(CN3CCCC3)c12,Stabilty,[5],Stable
same,selectivity ratio,[6],9
same,MIC,[1],0.938 µg/mL
same,IC50,[7],8.8 µg/mL
same,remaining at 0.5 h,[8],102%
same,Stabilty,[9],Stable
CNC(=O)c1c(-c2ccc(O)cc2)oc2ccc(O)c(CN3CCCCC3)c12,MIC,[1],0.047 µg/mL
same,MIC,[10],0.09 µM
CCOC(=O)c1c(-c2ccc(O)cc2)oc2ccc(O)c(CN3CCCC3)c2c1=O,MIC,[1],> 32 µg/mL
O=c1cc(-c2ccc(O)cc2)oc2ccc(O)c(CNC3CCCCC3)c12,MIC,[1],> 32 µg/mL
CCOC(=O)c1c(-c2ccccc2)oc2ccc(O)c(CN3CCCC3)c2c1=O,MIC,[1],> 32 µg/mL
CCN(CC)Cc1c(O)ccc2oc(-c3ccc(O)cc3)cc(=O)c12,MIC,[1],29.9 µg/mL
O=c1cc(-c2ccc(Cl)cc2)oc2ccc(O)c(CN3CCC3)c12,MIC,[1],28.5 µg/mL
Cc1ccc(-c2cc(=O)c3c(CN4CCC4)c(O)ccc3o2)cc1,MIC,[1],6.52 µg/mL
CN(C)Cc1c(O)ccc2oc(-c3ccc(O)cc3)cc(=O)c12,MIC,[1],> 32 µg/mL
CCOC(=O)c1c(-c2ccc(O)cc2)oc2ccc(O)c(CN3CCC3)c2c1=O,MIC,[1],7.91 µg/mL
CO[C@H]1/C=C/O[C@@]2(C)Oc3c(C)c(O)c4c(O)c(c(/C=N/N5CCN(C)CC5)c(O)c4c3C2=O)NC(=O)/C(C)=C\C=C\[C@H](C)[C@H](O)[C@@H](C)[C@@H](O)[C@@H](C)[C@H](OC(C)=O)[C@@H]1C [RIFAMPIN],MIC,[1],0.057 µg/mL
O=c1cc(-c2ccccc2)oc2ccc(O)c(CN3CCC3)c12,MIC,[1],3.22 µg/mL
COC(=O)c1c(NC(=O)c2c(F)c(F)c(F)c(F)c2F)sc2c1CCCCC2,MIC,[1],1 µM
O=c1cc(-c2ccc(F)cc2)oc2ccc(O)c(CN3CCC3)c12,MIC,[1],3.55 µg/mL
CCOC(=O)c1c(NC(=O)c2c(F)c(F)c(F)c(F)c2F)sc2c1CCN(CC)C2,MIC,[11],0.23 µM
O=c1cc(-c2ccc(O)cc2)oc2ccc(O)c(CN3CCC3)c12,half-life,[12],1.28 h
same,Stabilty,[5],Stable
same,selectivity ratio,[6],117
same,MIC,[1],0.45 µg/mL
same,MRT inf,[13],1.82 h
same,Tmax,[14],0.25 h
same,Vd,[15],8.86 L/kg
same,AUC(0-t),[16],1030 ng·h/mL
same,clearance,[17],80.1 mL/min/kg
same,AUC(0-t),[18],4220 ng·h/mL
same,MRT last,[19],1.7 h
same,Activity,[20],4.77 log10CFU
same,IC50,[7],53.1 µg/mL
same,remaining at 0.5 h,[8],96%
same,AUC(0-inf),[21],4290 ng·h/mL
same,Stabilty,[9],Stable
same,Activity,[22],20.57 g
same,AUC(0-inf),[23],1040 ng·h/mL
same,MRT inf,[24],0.69 h
same,half-life,[25],1.42 h
same,bioavailability,[26],20.5%
same,MRT last,[27],0.61 h
same,Cmax,[28],4460 ng/mL
same,Cmax,[29],1660 ng/mL
O=c1cc(-c2ccc(O)cc2)oc2ccc(O)c(CN3CCCCC3)c12,MIC,[1],3.84 µg/mL
O=c1cc(-c2ccccc2)oc2ccc(O)c(CN3CCCC3)c12,MIC,[1],3.68 µg/mL
CNC(=O)c1c(-c2ccccc2)oc2ccc(O)c(CN3CCCCC3)c2c1=O,MIC,[1],> 32 µg/mL
O=c1cc(-c2ccccc2)oc2ccc(O)c(CN3CCCCC3)c12,MIC,[1],3.12 µg/mL
CCOC(=O)c1c(-c2ccccc2)oc2ccc(O)c(CN3CCCCC3)c2c1=O,MIC,[1],31.9 µg/mL
CCOC(=O)c1c(NC(=O)c2c(F)c(F)c(F)c(F)c2F)sc(C(N)=O)c1C,MIC,[1],0.5 µM
CCOC(=O)c1c(-c2ccccc2)oc2ccc(O)c(CN3CCC3)c2c1=O,MIC,[1],14.1 µg/mL
CNC(=O)c1c(-c2ccccc2)oc2ccc(O)c(CN3CCCC3)c2c1=O,MIC,[1],> 32 µg/mL
